Measured values reported in ChEMBL document CHEMBL3414544, “PAINS in the assay: chemical mechanisms of assay interference and promiscuous enzymatic inhibition observed during a sulfhydryl-scavenging HTS” (J Med Chem, 2015).
Calls of active or inactive are those of the source.

Legend:
[1] = target: T1, Histone acetyltransferase RTT109 (Saccharomyces cerevisiae (strain ATCC 204508 / S288c) (Baker's yeast)) (UniProt Q07794); test: Inhibition of Vps75-stimulated recombinant Saccharomyces cerevisiae histone acetyltransferase Rtt109 assessed as H3K56 acetylated product at […] after 45 mins by Slot bolt inhibiton assay
T1 sequence (whole entry): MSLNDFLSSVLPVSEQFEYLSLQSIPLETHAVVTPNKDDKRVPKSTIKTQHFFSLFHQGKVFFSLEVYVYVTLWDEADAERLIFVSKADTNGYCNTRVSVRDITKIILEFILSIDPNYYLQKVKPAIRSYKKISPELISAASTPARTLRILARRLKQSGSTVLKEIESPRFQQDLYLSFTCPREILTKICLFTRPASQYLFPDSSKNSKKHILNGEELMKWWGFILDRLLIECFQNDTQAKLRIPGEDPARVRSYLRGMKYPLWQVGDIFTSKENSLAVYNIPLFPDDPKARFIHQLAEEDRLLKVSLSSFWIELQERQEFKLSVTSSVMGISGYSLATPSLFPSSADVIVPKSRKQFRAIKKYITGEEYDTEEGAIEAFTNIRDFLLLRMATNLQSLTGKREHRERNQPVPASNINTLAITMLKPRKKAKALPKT

[2] = target: T1, Histone acetyltransferase RTT109 (Saccharomyces cerevisiae (strain ATCC 204508 / S288c) (Baker's yeast)); test: Inhibition of Vps75-stimulated recombinant Saccharomyces cerevisiae histone acetyltransferase Rtt109 assessed as H3K27 acetylated product at […] after 45 mins by Slot bolt inhibiton assay
[3] = Fluorescence quenching assessed as fluorescence signal reduction at 10 uM after 10 mins; assay type: physicochemical
Summary of the method: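 CPM (20 μM final) and CoA (5 μM final) reacted to completion in assay buffer (stable plateau, usually ~5 min); adduct solution added to wells preplated with compound; shaken 5 min, equilibrated 5 min at room temperature; fluorescence intensity read as percent signal reduction versus DMSO controls. Flagged as quencher at >20% signal reduction at 10 μM final compound.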

[4] = Fluorescence quenching in HTS buffer assessed as fluorescence signal reduction at 10 uM after 10 mins; assay type: physicochemical
[5] = Fluorescence quenching in HTS buffer with […] CoA assessed as fluorescence signal reduction at 10 uM after 10 mins; assay type: physicochemical
[6] = Fluorescence quenching in HTS buffer with 20 uM 7-diethylamino-3-(4'-maleimidyl-phenyl)-4-methylcoumarin assessed as fluorescence signal reduction at 10 uM after 10 mins; assay type: physicochemical

SMILES	Activity [1]	Activity [2]	Activity [3]	Activity [4]	Activity [5]	Activity [6]
COc1ccc(Nc2nc(-c3ccc(C)cc3)[n+](Cc3ccccc3)s2)cc1.[Cl-]	Active	Active	Not Active	Not Active	Not Active	Not Active
O=S(=O)(Nc1ccc(O)c(Br)c1)c1ccc(Cl)cc1	inactive	inactive	Not Active	Not Active	Not Active	Not Active
Cc1ccc(-c2nnc(SC3CC(=O)N(c4ccc(Oc5ccccc5)cc4)C3=O)[nH]2)cc1 (stereo unspecified)	Active	Active	Not Active	Not Active	Not Active	Not Active
CC(C)c1ccc(S(=O)(=O)Nc2ccc(O)c(Br)c2)cc1	inactive	inactive	Not Active	Not Active	Not Active	Not Active
Cn1c(Sc2ccc([N+](=O)[O-])c3nonc23)nnc1-c1ccccc1	Active	Active	Not Active	Not Active	Not Active	Not Active
COc1ccc(N2C(=O)CC(Sc3nnc(-c4ccccc4)o3)C2=O)cc1 (stereo unspecified)	Active	Active	Not Active	Not Active	Not Active	Not Active
CCC(=O)OCCNc1cc(Sc2nnc(-c3ccccc3)s2)c2nonc2c1[N+](=O)[O-]	Active	Active	Not Active	Not Active	Not Active	Not Active
O=S(=O)(Nc1cc(Sc2ccccc2)c(O)c2ccccc12)c1ccccc1	Active	Active	Not Active	Not Active	Not Active	Not Active
COc1cc(-c2nnc(SC3=CS(=O)(=O)c4ccccc43)o2)cc(OC)c1OC	Active	Active	Not Active	Not Active	Not Active	Not Active
[Br-].c1ccc(Nc2nc(-c3ccccc3)[n+](-c3ccccc3)s2)cc1	Active	Active	Not Active	Not Active	Not Active	Not Active
O=C1CC(Sc2nnc(-c3ccccc3O)o2)C(=O)N1c1ccccc1 (stereo unspecified)	Active	Active	Not Active	Not Active	Not Active	Not Active
COc1ccc(-c2nc(N)s[n+]2-c2ccccc2)cc1.[Cl-]	Active	Active	Not Active	Not Active	Not Active	Not Active
O=S(=O)(Nc1cc(Br)c(O)c2ccccc12)c1ccc2ccccc2c1	Active	inactive	Not Active	Not Active	Not Active	Not Active
O=C(O)c1ccc(S(=O)(=O)Nc2cc(Br)c(O)c3ccccc23)cc1	Active	Active	Not Active	Not Active	Not Active	Not Active
Cc1cc(C)c(S(=O)(=O)Nc2cc(Br)c(O)c3ccccc23)c(C)c1	Active	Active	Not Active	Not Active	Not Active	Not Active
CCOc1ccc(Nc2nc(-c3ccc(C)cc3)[n+](Cc3ccc([N+](=O)[O-])cc3)s2)cc1.[Br-]	Active	Active	Not Active	Not Active	Not Active	Not Active
O=c1[nH]c(Sc2c([N+](=O)[O-])cc(Br)c3nsnc23)nc2ccccc12	Active	Active	Not Active	Not Active	Not Active	Not Active

SMILES	Activity [1]	Activity [2]	Activity [3]	Activity [4]	Activity [5]	Activity [6]
O=C1C=CC(=O)N1c1ccc(Cl)cc1	Active	Active	Not Active	Not Active	Not Active	Not Active
O=[N+]([O-])c1cc(Br)c2nsnc2c1Sc1nnnn1C1CCCCC1	Active	Active	Not Active	Not Active	Not Active	Not Active
CC(C)c1ccc(S(=O)(=O)Nc2cc(Sc3nc[nH]n3)c(O)c3ccccc23)cc1	Active	Active	Not Active	Not Active	Not Active	Not Active
CSc1nsc(SC2=CS(=O)(=O)c3ccccc32)n1	Active	Active	Not Active	Not Active	Not Active	Not Active
Cc1ccc(S(=O)(=O)C[n+]2sc(N(c3ccccc3)c3ccccc3)nc2-c2ccccc2)cc1	inactive	inactive	–	–	–	–
c1ccc(C[n+]2sc(Nc3ccccc3)nc2-c2ccccc2)cc1	Active	Active	–	–	–	–
Cc1ccc(S(=O)(=O)C2=CS(=O)(=O)c3ccccc32)cc1	Active	Active	Not Active	Not Active	Not Active	Not Active
Cc1occc1-c1nnc(SC2=CS(=O)(=O)c3ccccc32)o1	Active	Active	Not Active	Not Active	Not Active	Not Active
O=C1CC(Sc2nnc(-c3ccccc3)[nH]2)C(=O)N1c1ccc(Oc2ccccc2)cc1 (stereo unspecified)	Active	Active	Not Active	Not Active	Not Active	Not Active
[O-][Cl+3]([O-])([O-])[O-].c1ccc(C[n+]2sc(N(c3ccccc3)c3ccccc3)nc2-c2ccccc2)cc1	Active	Active	Not Active	Not Active	Not Active	Not Active
O=C1CC(Sc2nnnn2-c2ccccc2)C(=O)N1c1ccc([N+](=O)[O-])cc1 (stereo unspecified)	Active	Active	Not Active	Not Active	Not Active	Not Active
Cc1ccc(-c2nnc(SC3CC(=O)N(c4ccc5ccccc5c4)C3=O)[nH]2)cc1 (stereo unspecified)	Active	Active	Not Active	Not Active	Not Active	Not Active
Cc1ccc(-c2nc(N(c3ccccc3)c3ccccc3)s[n+]2CS(=O)(=O)c2ccccc2)cc1.[O-][Cl+3]([O-])([O-])[O-]	inactive	inactive	Not Active	Not Active	Not Active	Not Active
O=S(=O)(C[n+]1sc(Nc2ccc(Cl)cc2Cl)nc1-c1ccccc1)c1ccccc1.[Cl-]	Active	Active	Not Active	Not Active	Not Active	Not Active
O=[N+]([O-])c1ccc(Sc2cccc(Cl)c2)c2nonc12	Active	Active	–	–	–	–
Cc1ccc(-c2nc(Nc3ccccc3)s[n+]2CS(=O)(=O)c2ccccc2)cc1.[Cl-]	Active	Active	Not Active	Not Active	Not Active	Not Active
